Test system in one assay: not listed separately
As to the kind of experiment: Inhibition of T3SS-mediated translocation in Pseudomonas aerguinosa PA99U co-expressing PcrV and PopB/PopD assessed as inhibition of ExoU-mediated lysis of co-incubated CHO cells by LDH release assay. It counts as cell-based. To be noted: Pseudomonas aeruginosa. The essentials: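 CHO cells co-incubated with P. aeruginosa PA99U33 plus compound, with procedure otherwise per earlier work. ExoU-mediated CHO lysis read out as LDH release. A parallel run without bacteria gave CHO cytotoxicity (CC50).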
Usually IC50 stands for the concentration that inhibits the measured activity by half. As for `CC(Oc1ccc(Cl)cc1Cl)C(=O)NCc1ccc2sccc2c1` (centres undefined), the IC50 was determined as 5.3 µM.

Another assay relates to CHO. As to the kind of experiment: Cytotoxicity against CHO cells by LDH release assay. The class given is cell-based. Particulars: Cricetulus griseus. The essentials:
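Assay run in parallel with the T3SS translocation assay, with CHO cells and compound but no P. aeruginosa. Cell death read as LDH release; CC50 derived.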
(Release of lactate dehydrogenase indicates damage to the cell membrane.)
Consider `CC(Oc1ccc(Cl)cc1Cl)C(=O)NCc1cccc2[nH]ccc12` (centres undefined), for which the IC50 is 24 µM.
Same read-out and setting: the result for `CCC(Oc1ccc(Cl)cc1Cl)C(=O)NCc1ccc2c(c1)OCO2` (centres undefined) reads 67 µM; that for `CC(Oc1ccc(Cl)cc1)C(=O)NCc1ccc2c(c1)OCO2` (centres undefined), 65 µM.
Same read-out and setting: the value for `CC(Oc1ccc(Cl)cc1Cl)C(=O)NCc1ccc(F)cc1` (centres undefined) was 59 µM.
In turn, `C[C@H](NC(=O)[C@@H](C)Oc1ccc(Cl)cc1Cl)c1ccc(F)cc1` gave an IC50 of 32 µM.
`C[C@@H](Oc1ccc(Cl)cc1Cl)C(=O)N[C@H](C)c1ccc(F)cc1`: the 50% inhibitory concentration (IC50) was determined as 97 µM.
Still for that read-out and setting: the result for `CC(Oc1ccc(Cl)cc1Cl)C(=O)NC1(c2ccc(F)cc2)CC1` (centres undefined) reads 28 µM; that for `CC(Oc1ccc(Cl)cc1Cl)C(=O)NCCc1ccc(F)cc1` (centres undefined), 17 µM; that for `CC(Oc1ccc(Cl)cc1Cl)C(=O)NNc1ccc(F)cc1` (centres undefined), 35 µM.
For the compound `CC(Oc1ccc(Cl)cc1Cl)C(=O)NNCc1ccc(F)cc1` (centres undefined), it took 31 µM to reach half-maximal inhibition (IC50).
In turn, `CC(Oc1ccc(Cl)cc1Cl)C(=O)NOCc1ccc(F)cc1` (centres undefined) displayed an IC50 of 59 µM.
Regarding `CC(Oc1ccc(Cl)cc1Cl)C(=O)NCc1ccccc1` (centres undefined), the IC50 came to 95 µM.
The same measure, in the same setting: the value for `CC(Oc1ccc(Cl)cc1Cl)C(=O)NCc1cccc(F)c1` (centres undefined) was 27 µM.
For `CC(Oc1ccc(Cl)cc1Cl)C(=O)NCc1ccccc1F` (centres undefined), the half-maximal inhibitory concentration (IC50) was 47 µM.
For the compound `CC(Oc1ccc(Cl)cc1Cl)C(=O)NCc1ccc(Cl)cc1` (centres undefined), 39 µM corresponded to half-maximal inhibition (IC50).
Still for that read-out and setting: the result for `CC(Oc1ccc(Cl)cc1Cl)C(=O)NCc1cccc(Cl)c1` (centres undefined) reads 19 µM.
On the same count and under the same terms, the result for `Cc1ccc(CNC(=O)C(C)Oc2ccc(Cl)cc2Cl)cc1` (centres undefined) reads 25 µM.
`Cc1cccc(CNC(=O)C(C)Oc2ccc(Cl)cc2Cl)c1` (centres undefined) gave an IC50 of 45 µM.
`COc1ccc(CNC(=O)C(C)Oc2ccc(Cl)cc2Cl)cc1` (centres undefined) returned an IC50 of 71 µM.
For the compound `COc1ccc(CNC(=O)C(C)Oc2ccc(Cl)cc2Cl)cc1OC` (centres undefined), it took 36 µM to reach half-maximal inhibition (IC50).
The same measure, in the same setting: the result for `CC(Oc1ccc(Cl)cc1Cl)C(=O)NCc1ccc2sccc2c1` (centres undefined) reads 30 µM; that for `CC(Oc1ccc(Cl)cc1Cl)C(=O)NCc1ccc2occc2c1` (centres undefined), 11 µM; that for `CC(Oc1ccc(Cl)cc1Cl)C(=O)NCc1ccc2cc[nH]c2c1` (centres undefined), 9.4 µM.
The same measure, in the same setting: the result for `CC(Oc1ccc(Cl)cc1Cl)C(=O)NCc1cc2ccccc2[nH]1` (centres undefined) reads 12 µM; that for `CC(Oc1ccc(Cl)cc1Cl)C(=O)NCc1ccc2c(ccn2C)c1` (centres undefined), 6.3 µM; that for `CC(Oc1ccc(Cl)cc1Cl)C(=O)NCc1cnc2[nH]ccc2c1` (centres undefined), 21 µM.
Still for that read-out and setting: the result for `CC[C@@H](Oc1ncc(Cl)cc1Cl)C(=O)NC(CO)c1ccc(F)cc1` (some centres undefined) reads 75 µM.

Biological target in a further assay: not listed separately
Description: Inhibition of T3SS-mediated secretion of an ExoS-beta-lactamase fusion protein into the culture medium in Pseudomonas aerguinosa MDM973 assessed as inhibition of nitrocefin hydrolysis by secretion assay. The arrangement: species or system Pseudomonas aeruginosa.
Conditions: not given
The essentials:
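ExoS-βLA fusion protein secreted by strain MDM973, detected as hydrolysis of chromogenic nitrocefin by the externalized enzyme. Absorbance read at 490 nm. Percent inhibition calculated relative to drug-free (0%) and uninduced controls (no ExoS-βLA secreted; 100%).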
For the compound `O=C(COc1ccc(Cl)cc1Cl)NCc1ccc2c(c1)OCO2`, the IC50 is greater than 100 µM.
Still for that read-out and setting: the value for `CC(C)(Oc1ccc(Cl)cc1Cl)C(=O)NCc1ccc2c(c1)OCO2` was greater than 100 µM.
In the case of `CCCC(Oc1ccc(Cl)cc1Cl)C(=O)NCc1ccc2c(c1)OCO2` (centres undefined), the IC50 was greater than 100 µM.
Same read-out and setting: the value for `CC(C)C(Oc1ccc(Cl)cc1Cl)C(=O)NCc1ccc2c(c1)OCO2` (centres undefined) was greater than 100 µM; that for `CC(Oc1ccc(Cl)cc1F)C(=O)NCc1ccc2c(c1)OCO2` (centres undefined) was greater than 100 µM; that for `CC(Oc1ccc(F)cc1F)C(=O)NCc1ccc2c(c1)OCO2` (centres undefined) was greater than 100 µM.
Still for that read-out and setting: the result for `CC(Oc1ccc(C#N)cc1Cl)C(=O)NCc1ccc2c(c1)OCO2` (centres undefined) reads greater than 100 µM; that for `COc1ccc(OC(C)C(=O)NCc2ccc3c(c2)OCO3)c(Cl)c1` (centres undefined), greater than 100 µM; that for `CC(C(=O)NCc1ccc2c(c1)OCO2)S(=O)(=O)c1ccc(Cl)cc1Cl` (centres undefined), greater than 100 µM.
For the compound `CC(C(=O)NCc1ccc(F)cc1)S(=O)(=O)c1ccc(Cl)cc1Cl` (centres undefined), the IC50 was greater than 100 µM.
The same measure, in the same setting: the result for `CC(Cc1ccc(Cl)cc1Cl)C(=O)NCc1ccc2c(c1)OCO2` (centres undefined) reads greater than 100 µM; that for `CC(Cc1ccc(Cl)cc1Cl)C(=O)NCc1ccc(F)cc1` (centres undefined), greater than 100 µM.
As to `CC(Oc1ccc(Cl)cc1Cl)C(=O)NC(C(=O)O)c1ccc(F)cc1` (centres undefined), the IC50 was greater than 100 µM.
The same measure, in the same setting: the result for `CC(Oc1ccc(Cl)cc1Cl)C(=O)Nc1ccc(F)cc1` (centres undefined) reads greater than 100 µM; that for `CC(Oc1ccc(Cl)cc1Cl)C(=O)NCCCc1ccc(F)cc1` (centres undefined), greater than 100 µM.
With `CC(Oc1ccc(Cl)cc1Cl)C(=O)N(C)Cc1ccc(F)cc1` (centres undefined), the half-inhibitory concentration (IC50) stood at 28.5 µM.
With `CC(Oc1ccc(Cl)cc1Cl)C(=O)OCc1ccc(F)cc1` (centres undefined), the IC50 was greater than 100 µM.
Same read-out and setting: the value for `CC(Oc1ccc(Cl)cc1Cl)C(=O)OCCc1ccc(F)cc1` (centres undefined) was greater than 100 µM; that for `CC(Oc1ccc(Cl)cc1Cl)C(=O)CCc1ccc(F)cc1` (centres undefined) was greater than 100 µM.
For the compound `COc1ccccc1CNC(=O)C(C)Oc1ccc(Cl)cc1Cl` (centres undefined), the IC50 amounted to 28 µM.
The same measure, in the same setting: the value for `CC(Oc1ccc(Cl)cc1Cl)C(=O)NCc1ccc2sccc2c1` (centres undefined) was 6 µM.

For the origin of these results see ChEMBL document CHEMBL3397026, “Synthesis and structure-activity relationships of novel phenoxyacetamide inhibitors of the Pseudomonas aeruginosa type III secretion system (T3SS)” (Bioorg Med Chem, 2015).
